Reference: ChEMBL document CHEMBL1152661, “Synthesis of tetraglucosyl- and tetrapolyamine-tetrabenzoporphyrin conjugates for an application in PDT” (Bioorg Med Chem, 2009)
≈ marks a conversion by molar mass, not a printed value. One block for each compound: values may come before it.

Key:
[1] = system: HaCaT; assay: Photocytotoxicity against human HaCaT cells preincubated for 24 hrs in dark followed by illumination at 5.5 x 10^-2 mW/cm'2 light measured after 24 hrs post illumination by MTT assay; assay type: functional, cell-based
[2] = system: MCF7; assay: Photocytotoxicity against human MCF7 cells preincubated for 24 hrs in dark followed by illumination at 5.5 x 10^-2 mW/cm'2 light measured after 24 hrs post illumination by MTT assay; assay type: functional, cell-based
[3] = Induction of singlet oxygen production assessed as appearance of ergosterol acetate epidioxide at 10 uM after 10 mW/cm'2 irradiation for 30 mins by TLC; assay type: physicochemical; conditions: 0.5 h
[4] = Photostability assessed as residual absorbance at 2.5 mW/cm'2 irradiation for 15 mins by photobleaching test; assay type: physicochemical; conditions: read-out: Stability
In short: (§1)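 Solutions were irradiated with white light at fluence 2.5 mW/cm2. Absorbance was measured at the Soret band maximum and reported as % residual absorbance versus irradiation time.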

[5] = Photostability assessed as residual absorbance at 2.5 mW/cm'2 irradiation for 30 mins by photobleaching test; assay type: physicochemical; conditions: read-out: Stability; in short: as §1
[6] = Photostability assessed as residual absorbance at 2.5 mW/cm'2 irradiation for 45 mins by photobleaching test; assay type: physicochemical; conditions: read-out: Stability; in short: as §1
[7] = Photostability assessed as residual absorbance at 2.5 mW/cm'2 irradiation for 60 mins by photobleaching test; assay type: physicochemical; conditions: read-out: Stability; in short: as §1
[8] = Octanol-water partition coefficient, log P at 300 uM by absorption spectroscopy; assay type: physicochemical
In short: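 1-Octanol/water partitioning at 25 °C using equal volumes of water and 1-octanol. Dye solution at 300 µM was vortexed and centrifuged. Aliquots of each phase were diluted separately into MeOH, and dye concentration was read by absorption spectroscopy. log P = log([dye]octanol/[dye]water).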

[9] = Homo sapiens, HaCaT, read-out: IC50
[10] = Homo sapiens, MCF7, read-out: IC50

Compound: c1ccc(-c2c3nc(c(-c4ccccc4)c4[nH]c(c(-c5ccccc5)c5nc(c(-c6ccccc6)c6[nH]c2c2ccccc62)-c2ccccc2-5)c2ccccc42)-c2ccccc2-3)cc1 [Ar4TBP]
IC50 ([1]; hacat): Not Active | IC50 ([2]; mcf7): Not Active

Compound: O=C1OC2(c3ccccc31)c1cc(Br)c(O)c(Br)c1Oc1c2cc(Br)c(O)c1Br [EOSIN]
Activity [3]: Active

Compound: NCCOCCOCCNC(=O)c1ccc(-c2c3nc(c(-c4ccc(C(=O)NCCOCCOCCN)cc4)c4[nH]c(c(-c5ccc(C(=O)NCCOCCOCCN)cc5)c5nc(c(-c6ccc(C(=O)NCCOCCOCCN)cc6)c6[nH]c2c2ccccc62)-c2ccccc2-5)c2ccccc42)-c2ccccc2-3)cc1
Activity [3]: Active

Compound: OC[C@H]1O[C@@H](Oc2ccc(-c3c4nc(c(-c5ccc(O[C@@H]6O[C@H](CO)[C@@H](O)[C@H](O)[C@H]6O)cc5)c5[nH]c(c(-c6ccc(O[C@@H]7O[C@H](CO)[C@@H](O)[C@H](O)[C@H]7O)cc6)c6nc(c(-c7ccc(O[C@@H]8O[C@H](CO)[C@@H](O)[C@H](O)[C@H]8O)cc7)c7[nH]c3c3ccccc73)-c3ccccc3-6)c3ccccc53)-c3ccccc3-4)cc2)[C@H](O)[C@@H](O)[C@@H]1O
remaining at 0.25 h [4]: 100% | remaining at 0.5 h [5]: 99% | remaining at 0.75 h [6]: 98% | remaining at 1 h [7]: 95% | Activity [3]: Active | logP at 300 µM [8]: 0.18 | IC50 [1, 9]: 0.971 µg/mL (≈ 0.636 µM) | IC50 [2, 10]: 8.41 µg/mL (≈ 5.51 µM)

Compound: NCCCNCCCCN(CCCN)CCCCNC(=O)c1ccc(-c2c3nc(c(-c4ccc(C(=O)NCCCCN(CCCN)CCCCNCCCN)cc4)c4[nH]c(c(-c5ccc(C(=O)NCCCCN(CCCN)CCCCNCCCN)cc5)c5nc(c(-c6ccc(C(=O)NCCCCN(CCCN)CCCCNCCCN)cc6)c6[nH]c2c2ccccc62)-c2ccccc2-5)c2ccccc42)-c2ccccc2-3)cc1
remaining at 0.25 h [4]: 100% | remaining at 0.5 h [5]: 100% | remaining at 0.75 h [6]: 99% | remaining at 1 h [7]: 97% | Activity [3]: Active | logP at 300 µM [8]: -0.47 | IC50 ([1]; hacat): Not Active | IC50 ([2]; mcf7): Not Active

Compound: PORFIMER SODIUM
Activity [3]: Active | IC50 ([1]; hacat): 0.0787 µg/mL | IC50 ([2]; mcf7): 1.224 µg/mL

Second part, led by results:

Activity [3]: Active
Compound: O=C([O-])c1c(Cl)c(Cl)c(Cl)c(Cl)c1-c1c2cc(I)c(=O)c(I)c-2oc2c(I)c([O-])c(I)cc12.[K+].[K+]

Activity [3]: Active
Compound: CC(C)(C)OC(=O)NCCCN(CCCCNC(=O)c1ccc(-c2c3nc(c(-c4ccc(C(=O)NCCCCN(CCCCN(CCCNC(=O)OC(C)(C)C)C(=O)OC(C)(C)C)CCCNC(=O)OC(C)(C)C)cc4)c4[nH]c(c(-c5ccc(C(=O)NCCCCN(CCCCN(CCCNC(=O)OC(C)(C)C)C(=O)OC(C)(C)C)CCCNC(=O)OC(C)(C)C)cc5)c5nc(c(-c6ccc(C(=O)NCCCCN(CCCCN(CCCNC(=O)OC(C)(C)C)C(=O)OC(C)(C)C)CCCNC(=O)OC(C)(C)C)cc6)c6[nH]c2c2ccccc62)-c2ccccc2-5)c2ccccc42)-c2ccccc2-3)cc1)CCCCN(CCCNC(=O)OC(C)(C)C)C(=O)OC(C)(C)C

Activity [3]: Active
Compound: CC(C)(C)OC(=O)NCCOCCOCCNC(=O)c1ccc(-c2c3nc(c(-c4ccc(C(=O)NCCOCCOCCNC(=O)OC(C)(C)C)cc4)c4[nH]c(c(-c5ccc(C(=O)NCCOCCOCCNC(=O)OC(C)(C)C)cc5)c5nc(c(-c6ccc(C(=O)NCCOCCOCCNC(=O)OC(C)(C)C)cc6)c6[nH]c2c2ccccc62)-c2ccccc2-5)c2ccccc42)-c2ccccc2-3)cc1

remaining at 0.25 h [4]: 100% | remaining at 0.5 h [5]: 99% | remaining at 0.75 h [6]: 97% | remaining at 1 h [7]: 96% | Activity [3]: Active | logP at 300 µM [8]: -0.21
Compound: NCCCCN(CCCN)CCCCNC(=O)c1ccc(-c2c3nc(c(-c4ccc(C(=O)NCCCCN(CCCN)CCCCN)cc4)c4[nH]c(c(-c5ccc(C(=O)NCCCCN(CCCN)CCCCN)cc5)c5nc(c(-c6ccc(C(=O)NCCCCN(CCCN)CCCCN)cc6)c6[nH]c2c2ccccc62)-c2ccccc2-5)c2ccccc42)-c2ccccc2-3)cc1
IC50 [1, 9]: 3.42 µg/mL (≈ 1.92 µM) | IC50 [2, 10]: 7.28 µg/mL (≈ 4.08 µM)

Activity [3]: Active
Compound: CC(C)(C)OC(=O)NCCCCN(CCCCNC(=O)c1ccc(-c2c3nc(c(-c4ccc(C(=O)NCCCCN(CCCCNC(=O)OC(C)(C)C)CCCNC(=O)OC(C)(C)C)cc4)c4[nH]c(c(-c5ccc(C(=O)NCCCCN(CCCCNC(=O)OC(C)(C)C)CCCNC(=O)OC(C)(C)C)cc5)c5nc(c(-c6ccc(C(=O)NCCCCN(CCCCNC(=O)OC(C)(C)C)CCCNC(=O)OC(C)(C)C)cc6)c6[nH]c2c2ccccc62)-c2ccccc2-5)c2ccccc42)-c2ccccc2-3)cc1)CCCNC(=O)OC(C)(C)C

Activity [3]: Active
Compound: CC(=O)OC[C@H]1O[C@H](OCC(=O)NCOCCOCCNC(=O)c2ccc(-c3c4nc(c(-c5ccc(C(=O)NCCOCCOCNC(=O)CO[C@H]6O[C@H](COC(C)=O)[C@@H](OC(C)=O)[C@H](OC(C)=O)[C@H]6O)cc5)c5[nH]c(c(-c6ccc(C(=O)NCCOCCOCNC(=O)CO[C@H]7O[C@H](COC(C)=O)[C@@H](OC(C)=O)[C@H](OC(C)=O)[C@H]7O)cc6)c6nc(c(-c7ccc(C(=O)NCCOCCOCNC(=O)CO[C@H]8O[C@H](COC(C)=O)[C@@H](OC(C)=O)[C@H](OC(C)=O)[C@H]8O)cc7)c7[nH]c3c3ccccc73)-c3ccccc3-6)c3ccccc53)-c3ccccc3-4)cc2)[C@H](O)[C@@H](OC(C)=O)[C@@H]1OC(C)=O
